ChEMBL document CHEMBL1157456, “Unsymmetric aryl-alkyl disulfide growth inhibitors of methicillin-resistant Staphylococcus aureus and Bacillus anthracis” (Bioorg Med Chem, 2008)
In brackets after ≈: the same amount, converted by molar mass. Activity calls are given as the source filed them. The calls are words filed in the database; no cut-off is given here.

Assays:
Bacillus anthracis [1] = experiment: Antibacterial activity against Bacillus anthracis after 24 hrs by serial dilution method; format: functional
Staphylococcus aureus [2] = experiment: Antibacterial activity against Staphylococcus aureus ATCC 25923 after 24 hrs by serial dilution method; format: functional; details: for MIC: ATCC 25923, 24 h
Staphylococcus aureus [3] = experiment: Antibacterial activity against methicillin-resistant Staphylococcus aureus ATCC 43300 after 24 hrs by serial dilution method; format: functional; details: ATCC 43300, 24 h
Escherichia coli [4] = experiment: Inhibition of purified Escherichia coli FabH at 5 uM by trichloroacetic acid precipitation assay relative to control
Summary of the method: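 ecFabH (100 nM monomer) was preincubated 15 min at room temperature with 5 µM disulfide in 50 mM sodium phosphate pH 7.4. Radiolabeled 3-ketoacyl-ACP was formed from [1-14C]acetyl-CoA (40 µM) and malonyl-ACP (10 µM), the latter from a coupled S. glaucescens FabD/ACP system. Product was collected by TCA precipitation. Activity was expressed as % decrease versus a no-compound control, in duplicate.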

Escherichia coli [5] = experiment: Antibacterial activity against Escherichia coli K12 ATCC 23590 after 24 hrs by serial dilution method; format: functional; details: K12, 24 h
Staphylococcus aureus [6] = experiment: Antibacterial activity against Staphylococcus aureus ATCC 25923 assessed as inhibition zone diameter at 20 ug after 24 hrs by Kirby-Bauer test; format: functional; details: ATCC 25923, 24 h, read-out: IZ
Summary of the method: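 Kirby-Bauer on TSA: a 0.5 McFarland saline suspension was spread as a lawn. 6 mm wells were bored and given 20 µL of 1 mg/mL compound in DMSO (20 ug). Plates ran 24 h at 37 °C. Inhibition zone diameter was averaged over 3 trials.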

Bacillus anthracis [7] = experiment: Antibacterial activity against Bacillus anthracis assessed as inhibition zone diameter at 20 ug after 24 hrs by Kirby-Bauer test; format: functional; details: read-out: IZ
[8] = target: T1, Mycobacterial beta-ketoacyl-[acyl-carrier-protein] synthase III (Mycobacterium tuberculosis) (UniProt P9WNG3); experiment: Inhibition of Mycobacterium tuberculosis FabH
T1 sequence (whole entry): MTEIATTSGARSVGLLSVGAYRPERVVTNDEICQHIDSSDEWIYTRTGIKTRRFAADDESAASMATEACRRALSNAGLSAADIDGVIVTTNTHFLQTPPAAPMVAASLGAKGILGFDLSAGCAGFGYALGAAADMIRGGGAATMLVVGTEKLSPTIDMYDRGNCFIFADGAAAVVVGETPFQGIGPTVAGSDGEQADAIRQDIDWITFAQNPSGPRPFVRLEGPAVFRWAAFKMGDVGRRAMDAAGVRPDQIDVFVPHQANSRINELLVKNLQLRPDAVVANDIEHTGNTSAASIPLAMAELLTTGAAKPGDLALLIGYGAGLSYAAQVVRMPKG

Escherichia coli [9] = experiment: Inhibition of purified Escherichia coli FabH at 1 uM by trichloroacetic acid precipitation assay relative to control
Summary of the method: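 Purified ecFabH (100 nM monomer) was preincubated 15 min at room temperature with 1 µM compound in 50 mM sodium phosphate pH 7.4, without CoA. It was then added to [1-14C]acetyl-CoA (40 µM) and malonyl-ACP (10 µM), made with S. glaucescens FabD/ACP. 3-Ketoacyl-ACP was measured by TCA precipitation, as % inhibition versus a no-inhibitor control, in duplicate.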

[10] = Inhibition of Escherichia coli FabH

CCC(C)SSc1ccc([N+](=O)[O-])cc1 (configuration not stated)
MIC (Bacillus anthracis [1]): 0.5 µg/mL (≈ 2.05 µM) | MIC (Staphylococcus aureus [2]): 0.8 µg/mL (≈ 3.29 µM) | MIC (Staphylococcus aureus [3]): 1 µg/mL (≈ 4.11 µM) | inhibition (Escherichia coli [4]): 96% | MIC (Escherichia coli [5]): 128 µg/mL (≈ 526 µM)

CSSCCc1ccc([N+](=O)[O-])cc1
MIC (Bacillus anthracis [1]): 64 µg/mL (≈ 279 µM) | Activity (Staphylococcus aureus [2]): Active

CSSc1ccccc1CO
zone of inhibition at 20 µg/disc (Staphylococcus aureus [6]): 14 mm

CSSc1ccccn1
zone of inhibition at 20 µg/disc (Staphylococcus aureus [6]): 23 mm

CCC(C)SSc1cccc([N+](=O)[O-])c1 (configuration not stated)
MIC (Bacillus anthracis [1]): 8 µg/mL (≈ 32.9 µM) | zone of inhibition at 20 µg/disc (Bacillus anthracis [7]): 41 mm | MIC (Staphylococcus aureus [2]): 8 µg/mL (≈ 32.9 µM) | MIC (Staphylococcus aureus [3]): 32 µg/mL (≈ 131 µM) | zone of inhibition at 20 µg/disc (Staphylococcus aureus [6]): 45 mm

CSSc1ccccc1[N+](=O)[O-]
MIC (Bacillus anthracis [1]): 16 µg/mL (≈ 79.5 µM) | zone of inhibition at 20 µg/disc (Bacillus anthracis [7]): 31 mm | MIC (Staphylococcus aureus [2]): 16 µg/mL (≈ 79.5 µM) | MIC (Staphylococcus aureus [3]): 32 µg/mL (≈ 159 µM) | zone of inhibition at 20 µg/disc (Staphylococcus aureus [6]): 37 mm

CCSSc1ccccc1[N+](=O)[O-]
MIC (Bacillus anthracis [1]): 16 µg/mL (≈ 74.3 µM) | zone of inhibition at 20 µg/disc (Bacillus anthracis [7]): 35 mm | MIC (Staphylococcus aureus [2]): 16 µg/mL (≈ 74.3 µM) | MIC (Staphylococcus aureus [3]): 32 µg/mL (≈ 149 µM) | zone of inhibition at 20 µg/disc (Staphylococcus aureus [6]): 40 mm

CN[C@H](CC(C)C)C(=O)N[C@H]1C(=O)N[C@@H](CC(N)=O)C(=O)N[C@H]2C(=O)N[C@H]3C(=O)N[C@H](C(=O)N[C@H](C(=O)O)c4cc(O)cc(O)c4-c4cc3ccc4O)[C@H](O)c3ccc(c(Cl)c3)Oc3cc2cc(c3O[C@@H]2O[C@H](CO)[C@@H](O)[C@H](O)[C@H]2O[C@H]2C[C@](C)(N)[C@H](O)[C@H](C)O2)Oc2ccc(cc2Cl)[C@H]1O [VANCOMYCIN]
MIC (Staphylococcus aureus [2]): 0.25 µg/mL (≈ 0.173 µM) | zone of inhibition at 20 µg/disc (Staphylococcus aureus [6]): 27 mm

CSSc1ccc(F)c(F)c1
zone of inhibition at 20 µg/disc (Staphylococcus aureus [6]): 11 mm

CCCCCCCCCCOC(=O)SSCCO
Activity [8]: Active

O=C(O)c1cc([N+](=O)[O-])ccc1SSc1ccc([N+](=O)[O-])cc1C(=O)O
Activity (Staphylococcus aureus [2]): inactive

CC(C)SSc1cccc([N+](=O)[O-])c1
MIC (Bacillus anthracis [1]): 1 µg/mL (≈ 4.36 µM) | MIC (Staphylococcus aureus [2]): < 0.125 µg/mL | MIC (Staphylococcus aureus [3]): 16 µg/mL (≈ 69.8 µM)

CCC(C)SN1C(=O)[C@H](OC)[C@@H]1c1ccccc1Cl (some centres not stated)
inhibition (Escherichia coli [9]): 30%

CSSc1ccc(N)cc1
zone of inhibition at 20 µg/disc (Staphylococcus aureus [6]): 0 mm

CSSc1ccc([N+](=O)[O-])cc1
MIC (Bacillus anthracis [1]): 1 µg/mL (≈ 4.97 µM) | MIC (Staphylococcus aureus [2]): 16 µg/mL (≈ 79.5 µM) | MIC (Staphylococcus aureus [3]): 32 µg/mL (≈ 159 µM) | inhibition (Escherichia coli [4]): 94% | MIC (Escherichia coli [5]): 16 µg/mL (≈ 79.5 µM) | zone of inhibition at 20 µg/disc (Staphylococcus aureus [6]): 35 mm

CC(C)SSc1ccccc1[N+](=O)[O-]
MIC (Bacillus anthracis [1]): 32 µg/mL (≈ 140 µM) | zone of inhibition at 20 µg/disc (Bacillus anthracis [7]): 27 mm | MIC (Staphylococcus aureus [2]): 16 µg/mL (≈ 69.8 µM) | MIC (Staphylococcus aureus [3]): 32 µg/mL (≈ 140 µM) | zone of inhibition at 20 µg/disc (Staphylococcus aureus [6]): 31 mm

CC(C)SSc1ccc([N+](=O)[O-])cc1
MIC (Bacillus anthracis [1]): 0.125 µg/mL (≈ 0.545 µM) | MIC (Staphylococcus aureus [2]): < 0.125 µg/mL | MIC (Staphylococcus aureus [3]): < 0.125 µg/mL | inhibition (Escherichia coli [4]): 98.5% | MIC (Escherichia coli [5]): 96 µg/mL (≈ 419 µM)

CSSCCNC(=O)CCNC(=O)[C@@H](O)C(C)(C)COP(=O)(O)OP(=O)(O)OC[C@H]1O[C@@H](n2cnc3c(N)ncnc32)[C@H](O)[C@@H]1OP(=O)(O)O
IC50 [10]: 57 µM

CCCCSSc1ccc([N+](=O)[O-])cc1
MIC (Bacillus anthracis [1]): 1 µg/mL (≈ 4.11 µM) | MIC (Staphylococcus aureus [2]): 1 µg/mL (≈ 4.11 µM) | MIC (Staphylococcus aureus [3]): 32 µg/mL (≈ 131 µM) | inhibition (Escherichia coli [4]): 93% | MIC (Escherichia coli [5]): 96 µg/mL (≈ 394 µM)

CSSCc1ccc([N+](=O)[O-])cc1
MIC (Bacillus anthracis [1]): 32 µg/mL (≈ 149 µM) | Activity (Staphylococcus aureus [2]): Active

CCOc1cccc(SSC)c1
zone of inhibition at 20 µg/disc (Staphylococcus aureus [6]): 9 mm

CO[C@H]1C(=O)N(SC)[C@H]1c1ccccc1Cl
inhibition (Escherichia coli [9]): 89%

CCC(C)SSc1ccccc1[N+](=O)[O-] (configuration not stated)
MIC (Bacillus anthracis [1]): 32 µg/mL (≈ 131 µM) | zone of inhibition at 20 µg/disc (Bacillus anthracis [7]): 23 mm | MIC (Staphylococcus aureus [2]): 32 µg/mL (≈ 131 µM) | MIC (Staphylococcus aureus [3]): 32 µg/mL (≈ 131 µM) | zone of inhibition at 20 µg/disc (Staphylococcus aureus [6]): 24 mm

CC1(C)S[C@@H]2[C@H](NC(=O)Cc3ccccc3)C(=O)N2[C@H]1C(=O)O [PENICILLIN G]
MIC (Staphylococcus aureus [2]): 0.03 µg/mL (≈ 0.0897 µM) | MIC (Staphylococcus aureus [3]): 64 µg/mL (≈ 191 µM) | zone of inhibition at 20 µg/disc (Staphylococcus aureus [6]): 33 mm

CCCSSc1ccc([N+](=O)[O-])cc1
MIC (Bacillus anthracis [1]): 1 µg/mL (≈ 4.36 µM) | MIC (Staphylococcus aureus [2]): 16 µg/mL (≈ 69.8 µM) | MIC (Staphylococcus aureus [3]): 16 µg/mL (≈ 69.8 µM) | inhibition (Escherichia coli [4]): 91% | MIC (Escherichia coli [5]): 64 µg/mL (≈ 279 µM) | zone of inhibition at 20 µg/disc (Staphylococcus aureus [6]): 43 mm

CSc1ccc([N+](=O)[O-])cc1
Activity (Staphylococcus aureus [2]): inactive

CCSSc1ccc([N+](=O)[O-])cc1
MIC (Bacillus anthracis [1]): 0.25 µg/mL (≈ 1.16 µM) | MIC (Staphylococcus aureus [2]): 1 µg/mL (≈ 4.64 µM) | MIC (Staphylococcus aureus [3]): 16 µg/mL (≈ 74.3 µM) | inhibition (Escherichia coli [4]): 98% | MIC (Escherichia coli [5]): 16 µg/mL (≈ 74.3 µM)

CSSc1ccc(NC(C)=O)cc1
zone of inhibition at 20 µg/disc (Staphylococcus aureus [6]): 20 mm

CCSSc1cccc([N+](=O)[O-])c1
MIC (Bacillus anthracis [1]): 8 µg/mL (≈ 37.2 µM) | zone of inhibition at 20 µg/disc (Bacillus anthracis [7]): 40 mm | MIC (Staphylococcus aureus [2]): 8 µg/mL (≈ 37.2 µM) | MIC (Staphylococcus aureus [3]): 64 µg/mL (≈ 297 µM) | zone of inhibition at 20 µg/disc (Staphylococcus aureus [6]): 45 mm

CSSc1cccc([N+](=O)[O-])c1
MIC (Bacillus anthracis [1]): 8 µg/mL (≈ 39.7 µM) | zone of inhibition at 20 µg/disc (Bacillus anthracis [7]): 43 mm | MIC (Staphylococcus aureus [2]): 16 µg/mL (≈ 79.5 µM) | MIC (Staphylococcus aureus [3]): 64 µg/mL (≈ 318 µM) | zone of inhibition at 20 µg/disc (Staphylococcus aureus [6]): 36 mm

CSSc1ccc(C)c(C)c1
zone of inhibition at 20 µg/disc (Staphylococcus aureus [6]): 10 mm
